{"data": "Assay results from different studies", "note": "Compare with care: the assays were run in different laboratories."}
{"assay": "metabolic stability", "test system": "mouse, liver microsomes", "conditions": "1 µM, pH 7.4", "measurement": "microsomal CLint", "result": "36.2 µL/min/mg", "Structure (SMILES)": "CCCCN(CCCC)CCCOc1ccc2c(=O)c3c([nH]c2c1)CCCC3"}
{"assay": "metabolic stability", "test system": "mouse, liver microsomes", "measurement": "scaled CLint", "result": "694 mL/min/kg", "Structure (SMILES)": "CNCCNC(=O)c1cc(C(C)C)nc2c1cnn2C(C)C"}
{"assay": "metabolic stability", "test system": "mouse, liver microsomes", "conditions": "1 µM, pH 7.4", "measurement": "microsomal CLint", "result": "49 µL/min/mg", "Structure (SMILES)": "O=c1c2c([nH]c3ccc(F)c(Oc4ccc(OC(F)(F)F)cc4)c13)CCCC2"}
{"test system": "rat, plasma", "conditions": "intravenous, 2 mg/kg", "measurement": "Vd", "result": "82 L/kg", "Structure (SMILES)": "Cc1cc(S(=O)(=O)NC2CC(N3CCN(CC4CCN(c5cccc6c5n(C)c(=O)n6C5CCC(=O)NC5=O)CC4)C4(CC4)C3)C2)ccc1Nc1ncc(C(F)(F)F)c(N2CCC[C@](C)(O)C2)n1 (some centres unmarked)"}
{"assay": "metabolic stability", "test system": "mouse, liver microsomes", "measurement": "scaled CLint", "result": "195 mL/min/kg", "Structure (SMILES)": "CC(C)c1cc(C(=O)NCCN2CCCC2)c2cnn(C(C)C)c2n1"}
{"assay": "metabolic stability", "test system": "mouse, liver microsomes", "conditions": "1 µM, pH 7.4", "measurement": "microsomal CLint", "result": "40.4 µL/min/mg", "Structure (SMILES)": "CN(C)CCOc1ccc2c(=O)c3c([nH]c2c1)CCCC3"}
{"test system": "rat, plasma", "conditions": "intravenous, 2 mg/kg", "measurement": "Vd", "result": "9 L/kg", "Structure (SMILES)": "Cc1cc(S(=O)(=O)NC2CC(N3CCN(CC4CCN(c5ccc(NC6CCC(=O)NC6=O)cc5C)CC4)CC3)C2)ccc1Nc1ncc(C(F)(F)F)c(N2CCC[C@](C)(O)C2)n1 (some centres unmarked)"}
{"assay": "metabolic stability", "test system": "mouse, liver microsomes", "measurement": "microsomal CLint", "result": "< 7 µL/min/mg", "Structure (SMILES)": "O=C1NC(CF)(CF)C(=O)N1c1ccc(F)c(C(F)(F)F)c1"}
{"assay": "metabolic stability", "test system": "mouse, liver microsomes", "measurement": "scaled CLint", "result": "< 38 mL/min/kg", "Structure (SMILES)": "CC(C)n1ncc2c(C(=O)NCC3(C)CNC3)cc(C3CC3)nc21"}
{"test system": "rat, plasma", "conditions": "intravenous, 2 mg/kg", "measurement": "Vd", "result": "3 L/kg", "Structure (SMILES)": "CNS(=O)(=O)c1ccc(Nc2ncc(C(F)(F)F)c(N3CCC(C)(O)CC3)n2)c(C)c1"}
{"assay": "metabolic stability", "test system": "mouse, liver microsomes", "conditions": "1 µM, pH 7.4", "measurement": "microsomal CLint", "result": "0.59 µL/min/mg", "Structure (SMILES)": "O=c1c2ccc(OCc3cccc(C(F)(F)F)c3)cc2[nH]c2ccc(Cl)c(F)c12"}
{"assay": "metabolic stability", "test system": "mouse, liver microsomes", "measurement": "microsomal CLint", "result": "7 µL/min/mg", "Structure (SMILES)": "CCC(F)(F)c1cc(N2C(=O)NC(C)(C)C2=O)ccc1F"}
{"test system": "rat, plasma", "conditions": "intravenous, 2 mg/kg", "measurement": "Vd", "result": "4 L/kg", "Structure (SMILES)": "CNS(=O)(=O)c1ccc(Nc2ncc3cc(Cl)c(=O)n(C4CCCC4)c3n2)c(C)c1"}
{"test system": "male Sprague-Dawley rat, plasma", "conditions": "oral, 5 mg/kg, single dose", "measurement": "Vd/F", "result": "20 L/kg", "Structure (SMILES)": "C[C@H]1Oc2cc(cnc2N)-c2c(nn(C)c2C#N)CN(C)C(=O)c2ccc(F)cc21"}
